One compound from ChEMBL document CHEMBL4138186, “Synthesis and bio-evaluation of indole-chalcone based benzopyrans as promising antiligase and antiproliferative agents” (Eur J Med Chem, 2018) can be followed below.

pIC50: −log10 of the molar value. Active and inactive are the calls of the source. The rule behind the calls is not given here.

One experiment concerns MDA-MB-231. Nature of the experiment: Antiproliferative activity against human MDA-MB-231 cells after 48 hrs by MTT assay. The class given is functional, cell-based. As to conditions: MDA-MB-231, 48 h. The procedure, abridged:
(§1)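 Cells seeded and allowed to adhere overnight, then given compound from 10 mM DMSO stock; DMSO alone as vehicle control. Grown 48 h, MTT (5 mg/ml) added for 3 h, formazan dissolved in DMSO, absorbance read at 590 nm. % inhibition = (A control − A treated)/A control × 100; three independent biological replicates. Single-point screen at 10 μM; IC50 from three independent experiments.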
On the technique in general: Formazan colour is commonly taken as a measure of viable cells.

For experiment [1], the system named is DLD-1. The experiment can be described thus: Antiproliferative activity against human DLD1 cells after 48 hrs by MTT assay. In kind it is functional, cell-based. Conditions: DLD-1, 48 h. An outline of the steps:
as §1

The subject of the next experiment is HEK293. Nature of the experiment: Cytotoxicity against HEK293 cells after 48 hrs by MTT assay. The class given is cell-based. Conditions: Homo sapiens, HEK293, 48 h.
Another experiment has as its system HepG2. The experiment can be described thus: Antiproliferative activity against human HepG2 cells at 10 uM after 48 hrs by MTT assay. In kind it is functional, cell-based. The procedure, abridged:
as §1

Another experiment relates to DNA. Nature of the experiment: Binding affinity to Escherichia coli pUC18 DNA assessed as protection against DNase1-mediated cleavage at 250 to 700 uM preincubated for 30 mins followed by DNase1 addition measured after 5 mins by 1% agarose gel based UV-transilluminator analysis. The class given is nucleic-acid assay. The procedure, abridged:
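Linearized pUC18 plasmid DNA (100 ng) incubated with compound (250, 500, 700 μM) or controls (doxorubicin 100 μM; DAPI, methyl green, ampicillin 500 μM) for 30 min at 37 °C in ligation-like buffer. DNase I 0.0025 U added for 5 min at 37 °C, stopped with urea/EDTA buffer, resolved on 1% agarose and imaged under UV.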

For experiment [2], the system named is DLD-1. Nature of the experiment: Anti-migratory activity in human DLD1 cells at 2.5 to 5 uM after 12 to 48 hrs by wound healing assay. In kind it is functional, cell-based. An outline of the steps: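 DLD-1 monolayer at 70-80% confluence scratched with a pipette tip, then exposed to 2.5 and 5 μM for 12, 24 and 48 h (methods state 12, 24, 36 h). Wound imaged by phase-contrast microscopy; % open area quantified at each time point. Mean of three independent experiments.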

Experiment [3] concerns DLD-1. Nature of the experiment: Inhibition of colony formation of human DLD1 cells by crystal violet staining based assay. In kind it is functional, cell-based. The procedure, abridged: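 400 DLD-1 cells per well grown overnight in RPMI/10% FBS, then exposed to 1.25, 2.5 and 5 μM for 24 or 48 h. Medium replaced and colonies grown a further 10 days, medium changed every third day. Fixed and stained with 0.5% crystal violet/6% glutaraldehyde for 30 min at room temperature, then imaged.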

The test system of experiment [4] is DLD-1. Nature of the experiment: Induction of apoptosis in human DLD1 cells assessed as early apoptotic cells at 5 uM after 48 hrs by Annexin V-FITC/propidium iodide staining-based flow cytometric method relative to control. The class given is functional. An outline of the steps:
(§2)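 DLD-1 cells exposed to 2.5, 5 and 10 μM for 48 h, harvested, washed in cold PBS and stained with Annexin V-FITC and PI in binding buffer at room temperature in the dark. Analysed by flow cytometry; early and late apoptotic fractions averaged from three independent experiments.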

The test system of experiment [5] is DLD-1. The experiment can be described thus: Induction of apoptosis in human DLD1 cells assessed as late apoptotic cells at 10 uM after 48 hrs by Annexin V-FITC/propidium iodide staining-based flow cytometric method relative to control. The class given is functional. The procedure, abridged: as §2
(In general: In flow cytometry, cells or beads pass a laser one at a time.)

In experiment [6] the test system is DLD-1. Nature of the experiment: Induction of apoptosis in human DLD1 cells after 48 hrs by Annexin V-FITC/propidium iodide staining-based flow cytometric method. In kind it is functional, cell-based. An outline of the steps: as §2
Experiment [7] relates to DLD-1. The experiment can be described thus: Induction of apoptosis in 3D-spheroids of human DLD1 cells assessed as increase in cell death after 72 hrs by FDA/propidium iodide dye based phase contrast microscopy. In kind it is functional. An outline of the steps:
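DLD-1 spheroids formed by hanging drop (5×10^3 cells/10 μL RPMI, 3 days, 37 °C, 5% CO2), moved to 0.7% agarose-coated wells and grown 7 days. Treated 72 h at 25, 12.5 and 6.25. Stained with FDA 2 μg/ml and PI 20 μg/ml for 20 min in the dark; imaged by fluorescence microscopy.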

A short description of experiment [8]: Antiproliferative activity against mouse 4T1 cells after 48 hrs by MTT assay.

For orientation: pIC50 means the negative decadic logarithm of the IC50, by convention in mol/L. On to `Cc1[nH]c2ccccc2c1C1C(C#N)=C(N)Oc2c1cc(/C=C/C(=O)c1cccs1)cc2C(C)(C)C` (configuration not stated), for which the pIC50 in the experiment with MDA-MB-231 was 5.22; in the experiment on DLD-1 [1] it was 5.33; with HEK293, 4.91; in experiment [8], 5.24. The result in the experiment with HepG2, in the experiment with DLD-1 [2] and in the experiment with DLD-1 [7] was Active. Moreover, in the experiment on DNA, the outcome was inactive. For the same compound, the inhibition entry in the experiment with DLD-1 [3] was “Dose-dependent effect”. The figures for the Activity in the experiment with DLD-1 [4], in the experiment with DLD-1 [5] and with DLD-1 [6] were 17.38%, 50.96% and “Dose-dependent effect”, respectively.
